According to ChEMBL document CHEMBL1155280, “New arylthioindoles and related bioisosteres at the sulfur bridging group. 4. Synthesis, tubulin polymerization, cell growth inhibition, and molecular modeling studies” (J Med Chem, 2009):
Blank lines part the entries; values can stand above or below the compound they belong to. Calls of active or inactive are those of the source. The calls are words filed in the database; no cut-off is given here.

What was measured:
[1] = Inhibition of tubulin polymerization after 20 mins by spectrophotometry
Method in brief: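 Tubulin 10 μM in 0.8 M monosodium glutamate, pH 6.6, preincubated 15 min at 30 °C with varying drug, chilled on ice. GTP added to 0.4 mM, turbidity at 350 nm followed 20 min at 30 °C. Extent of assembly measured; IC50 ± SD.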

[2] = organism: Bos taurus; assay: Inhibition of [3H]colchicine binding to bovine tubulin at 5 uM after 10 mins by DEAE-cellulose filter method
[3] = tested on: MCF7; assay: Growth inhibition of human MCF7 cells after 48 hrs by sulforhodamine B assay; type: functional, cell-based; settings: MCF7, 48 h
[4] = tested on: HUVEC; assay: Growth inhibition of HUVEC; type: cell-based; settings: Homo sapiens
Method in brief: (§1)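 Human aortic smooth muscle, PtK2 kidney epithelial, rat A10 aortic smooth muscle and HUVEC lines grown as the supplier recommends, under 5% CO2.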

[5] = Growth inhibition of Potorous tridactylus PtK2 cells; type: cell-based; method in brief: as §1
[6] = Growth inhibition of HSMC; type: cell-based; settings: Homo sapiens; method in brief: as §1
[7] = tested on: U-937; assay: Cytotoxicity against human U937 cells after 48 hrs by MTT assay; type: functional, cell-based
Method in brief: (§2)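 MTT assay. Seeded 10^5 cells/well, compound added after 24 h at 10, 30, 50, 100, 150, 200 nM for 24 or 48 h. MTT 1 mg/mL, 2 h at 37 °C in dark, formazan dissolved in DMSO, read at 550 nm. Triplicate; 0.5% DMSO control.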

[8] = tested on: M14; assay: Cytotoxicity against human M14 cells at 10 to 200 nM by MTT assay; type: functional, cell-based; settings: TDE = time-dependent effect; method in brief: as §2
[9] = tested on: HeLa; assay: Antiproliferative activity against human HeLa cells assessed as cell proliferation at 1 uM after 24 hrs by MTT assay relative to control; type: functional; settings: read-out: Activity
Method in brief: (§3)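 HeLa and HCT116/chr3 cells grown at 37 °C, 5% CO2 in D-MEM with 10% fetal calf serum (HCT116/chr3 medium plus 500 μg/mL G418). Seeded 1 × 10^3 cells/well, treated 24 h later for 24 h from 10 mM DMSO stock; 1% DMSO solvent control. Quadruplicate, repeated three times; given as % of control ± SD.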

[10] = tested on: U-937; assay: Cytotoxicity against human U937 cells at 10 to 200 nM by MTT assay; type: functional, cell-based; settings: TDE = time-dependent effect; method in brief: as §2
[11] = organism: Homo sapiens; assay: Selectivity index, ratio of IC50 for HSMC to IC50 for human MCF7
Method in brief: (§4)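 Selectivity index: IC50 in the named nontransformed line divided by IC50 in MCF-7 cells.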

[12] = tested on: MCF7; assay: Selectivity index, ratio of IC50 for rat A10 cells to IC50 for human MCF7 cells; type: functional; method in brief: as §4
[13] = Growth inhibition of mouse J774.1 cells at 300 nM after 48 hrs by MTT assay relative to control; type: cell-based; settings: read-out: GI
[14] = tested on: Saccharomyces cerevisiae; assay: Toxicity in Saccharomyces cerevisiae assessed as growth inhibition at second dilution at 20 uM after 3 days; type: organism-based; settings: in vivo, 72 h
Method in brief: (§5)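 S. cerevisiae BY4741 grown at 28 °C in minimal SD medium with 2% glucose. Exponential culture (5 × 10^6 cells/mL) exposed 18 h at 28 °C to compound at 20 μM, washed, resuspended in SD, serially diluted 10-fold, incubated overnight. Spotted onto YPD plates; growth scored by dilution reached after 3 days at 28 °C.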

[15] = tested on: M14; assay: Cytotoxicity against human M14 cells after 48 hrs by MTT assay; type: functional, cell-based; method in brief: as §2
[16] = tested on: HeLa; assay: Antiproliferative activity against human HeLa cells assessed as cell proliferation at 0.5 uM after 24 hrs by MTT assay relative to control; type: functional; settings: read-out: Activity; method in brief: as §3
[17] = tested on: HEK293; assay: Cytotoxicity against HEK293 cells assessed as effect on cell morphology at 300 nM after 48 hrs by time-lapse microscopy; type: cell-based; settings: human, hek293, 48 h, 0.3 µM
Method in brief: (§6)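 Morphology of HEK and M14 cells followed by time-lapse microscopy in 96-well plates at 37 °C, 5% CO2, with images captured every hour over 48 h.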

[18] = tested on: MCF7; assay: Selectivity index, ratio of IC50 for HUVEC to IC50 for human MCF7 cells; method in brief: as §4
[19] = tested on: M14; assay: Cytotoxicity against human M14 cells assessed as effect on cell morphology at 300 nM after 48 hrs by time-lapse microscopy; type: functional, cell-based; method in brief: as §6
[20] = tested on: HEK293; assay: Cytotoxicity against HEK293 cells after 48 hrs by MTT assay; type: cell-based, Homo sapiens; settings: human, hek293, 48 h; method in brief: as §2
[21] = tested on: MCF7; assay: Selectivity index, ratio of IC50 for Potorous tridactylus PtK2 cells to IC50 for human MCF7 cells; type: functional; method in brief: as §4
[22] = tested on: HEK293; assay: Cytotoxicity against HEK293 cells at 10 to 200 nM by MTT assay; type: cell-based; settings: human, hek293, 0.2 µM; TDE = time-dependent effect; method in brief: as §2
[23] = tested on: HCT-116; assay: Antiproliferative activity against human HCT116 cells expressing mismatch repair gene MLH1 complemented with chromosome 3 assessed as cell proliferation at 1 uM after 24 hrs by MTT assay relative to control; type: functional; settings: HCT-116, 24 h, read-out: Activity; method in brief: as §3
[24] = tested on: Saccharomyces cerevisiae; assay: Toxicity in Saccharomyces cerevisiae assessed as growth inhibition at first dilution at 20 uM after 3 days; type: organism-based; settings: in vivo, 72 h; method in brief: as §5
[25] = tested on: A10; assay: Growth inhibition of rat A10 cells; type: cell-based; method in brief: as §1
[26] = tested on: HCT-116; assay: Antiproliferative activity against human HCT116 cells expressing mismatch repair gene MLH1 complemented with chromosome 3 assessed as cell proliferation at 0.5 uM after 24 hrs by MTT assay relative to control; type: functional; settings: HCT-116, 24 h, read-out: Activity; method in brief: as §3

IC50 [1]: > 40000 nM
Structure (SMILES): CCOC(=O)c1c(C)cc(C)n1Cc1cc(OC)c(OC)c(OC)c1

IC50 [1]: 2600 nM | inhibition [2]: 51%
Structure (SMILES): COc1cc(Sc2c[nH]c3ccc(Cl)cc23)cc(OC)c1OC

IC50 [1]: 2400 nM | IC50 [3]: 46 nM | inhibition [2]: 71%
Structure (SMILES): CCOC(=O)c1[nH]c2ccc(OC)cc2c1Sc1cc(OC)c(OC)c(OC)c1

IC50 [1]: 4200 nM | IC50 [3]: 190 nM | inhibition [2]: 33%
Structure (SMILES): COC(=O)c1[nH]c2ccccc2c1Cc1cc(OC)c(OC)c(OC)c1

Structure (SMILES): CC(=O)O[C@H]1C(=O)[C@@]2(C)[C@H]([C@H](OC(=O)c3ccccc3)[C@]3(O)C[C@H](OC(=O)[C@H](O)[C@@H](NC(=O)c4ccccc4)c4ccccc4)C(C)=C1C3(C)C)[C@]1(OC(C)=O)CO[C@@H]1C[C@@H]2O [PACLITAXEL]
IC50 [4]: 7 nM | IC50 [5]: 21 nM | IC50 [6]: 6 nM

IC50 [1]: > 40000 nM
Structure (SMILES): COc1cc(Cn2c(C)c(C)c(C)c2C(=O)OCCOCCO)cc(OC)c1OC

IC50 [1]: 14000 nM
Structure (SMILES): COc1ccc2[nH]cc(Cc3cc(OC)c(OC)c(OC)c3)c2c1

IC50 [1]: 32000 nM | IC50 [3]: > 2500 nM
Structure (SMILES): CCOC(=O)c1cccn1C(=O)c1cc(OC)c(OC)c(OC)c1

Structure (SMILES): COC(=O)c1[nH]c2ccc(Cl)cc2c1C(=O)c1cc(OC)c(OC)c(OC)c1
IC50 [1]: 1600 nM | IC50 [3]: 30 nM | inhibition [2]: 61%

IC50 [1]: 1600 nM | IC50 [3]: 43 nM | inhibition [2]: 65%
Structure (SMILES): COc1cc(Sc2c[nH]c3ccc(Br)cc23)cc(OC)c1OC
Activity [7]: Dose-dependent effect | IC50 ([7]; U-937, 48 h): 100 nM | Activity [8]: tde | growth at 1 µM [9]: 56% | IC50 [4]: 400 nM | IC50 [5]: 230 nM | Activity [10]: tde | Ratio IC50 [11]: 7 | Ratio IC50 [12]: 4.9 | inhibition at 48 h, 0.3 µM [13]: 20% | Activity [14]: Non-toxic | Activity [15]: Dose-dependent effect | IC50 ([15]; M14, 48 h): 194 nM | IC50 [6]: 300 nM | growth at 0.5 µM [16]: 47% | Activity [17]: Toxic | Ratio IC50 [18]: 9.3 | Activity [19]: Active | Activity [20]: Dose-dependent effect | Ratio IC50 [21]: 5.3 | Activity [22]: tde | growth at 1 µM [23]: 60% | Activity [24]: Toxic | IC50 [25]: 210 nM | growth at 0.5 µM [26]: 60%

IC50 [1]: > 40000 nM
Structure (SMILES): CCOC(=O)c1c(C)c(C)c(C)n1Cc1cc(OC)c(OC)c(OC)c1

IC50 [1]: 2600 nM | IC50 [3]: 90 nM | inhibition [2]: 49%
Structure (SMILES): CCOC(=O)c1[nH]c2ccc(OC)cc2c1C(=O)c1cc(OC)c(OC)c(OC)c1

IC50 [1]: 2200 nM | inhibition [2]: 53%
Structure (SMILES): CCOC(=O)c1[nH]c2ccc(Cl)cc2c1Sc1cc(OC)c(OC)c(OC)c1

IC50 [1]: > 40000 nM
Structure (SMILES): COC(=O)c1[nH]c2ccc(OC)cc2c1C(O)c1cc(OC)c(OC)c(OC)c1 (stereo unspecified)

IC50 [1]: 24000 nM
Structure (SMILES): COc1cc(Cc2c[nH]c3ccc(Cl)cc23)cc(OC)c1OC

IC50 [1]: 2500 nM | IC50 [3]: 230 nM | inhibition [2]: 39%
Structure (SMILES): CCOC(=O)c1[nH]c2ccc(Cl)cc2c1Cc1cc(OC)c(OC)c(OC)c1

IC50 [1]: 2500 nM | IC50 [3]: 53 nM | inhibition [2]: 44%
Structure (SMILES): COc1cc(C(=O)c2c[nH]c3ccc(Cl)cc23)cc(OC)c1OC

IC50 [1]: 3500 nM | IC50 [3]: 150 nM | inhibition [2]: 26%
Structure (SMILES): COc1cc(C(=O)c2c[nH]c3ccccc23)cc(OC)c1OC

IC50 [1]: > 40000 nM | IC50 [3]: > 2500 nM
Structure (SMILES): COc1cc(Cn2cccc2C(=O)O)cc(OC)c1OC
Activity [14]: Non-toxic | Activity [24]: Toxic

IC50 [1]: 2800 nM | IC50 [3]: 93 nM | inhibition [2]: 42%
Structure (SMILES): CCOC(=O)c1[nH]c2ccc(OC)cc2c1Cc1cc(OC)c(OC)c(OC)c1
